Values belong to the molecule of their own block, whether it stands above or below them.
How the values were obtained:
K15A-TTR [1] = target: T1, K15A-TTR (Homo sapiens, UniProt P02766, K35A); test: non-covalent binding to K15A-TTR; settings: out of a maximum of 2 eq.; immunocapture, high-pH dissociation, HPLC
K15A-TTR [2] = target: T1, K15A-TTR; test: reaction with K15A-TTR homotetramer by RP-HPLC; assay type: binding; settings: compound 7.2 μM, 18 h, 25 °C
[3] = target: TTR in human blood plasma (Homo sapiens, UniProt P02766); test: covalent modification of TTR in human blood plasma ex vivo; assay type: binding; settings: compound 10.8 μM, 37 °C, maximum 50% (2/4 subunits)
Procedure, shortened: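 Test compound at 10.8 μM final, from DMSO stock, incubated with human plasma (TTR 3.6–5.4 μM) for 24 h at 37 °C with rocking. Plasma pre-cleared on plain sepharose for 1 h at 4 °C. TTR immunocaptured on anti-TTR sepharose for 20 min at 4 °C, then washed with Tris-saline ± 0.05% saponin. Eluted with 100 mM triethylamine, pH 11.5. C18 RP-HPLC, 45-min 0.1% TFA water→acetonitrile gradient; at most 2/4 subunits modifiable.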

recombinant WT-TTR = recombinant WT-TTR (Homo sapiens, UniProt P02766); test: conjugation of recombinant WT-TTR by RP-HPLC; assay type: binding; settings: for conjugation half-life (t50) with WT-TTR: recombinant WT-TTR, C18-RP-HPLC
K15A-TTR [4] = target: T1, K15A-TTR; test: K15A-TTR fibril formation at pH 4.4 with non-covalent stabilizers; assay type: biochemical; settings: compound 7.2 μM, 72 h
[5] = tested on: IMR-32 human neuroblastoma cells; settings: cited from earlier work

SMILES: O=C(Sc1ccccc1)c1cccc(/C=C/c2cc(Br)c(O)c(Br)c2)c1 [Compound 1]
- % Modification of TTR subunits in Human Blood Plasma [3]: 36% (±0.4%)
- conjugation half-life (t50) with WT-TTR (recombinant WT-TTR): 143 min

SMILES: Cc1cc(/C=C/c2cccc(C(=O)O)c2)cc(C)c1O [Compound 8]
- stabilization of K15A-TTR against fibril formation (K15A-TTR [4]): additional stabilization of K15A-TTR was observed

SMILES: Oc1ccc(/C=C/c2cc(O)cc(O)c2)cc1 [resveratrol]
- prevention of amyloid-formation-associated cytotoxicity [5]: known to prevent amyloid-formation-associated cytotoxicity

SMILES: Cc1cc(/C=C/c2ccccc2)cc(C)c1O [Compound 9]
- stabilization of K15A-TTR against fibril formation (K15A-TTR [4]): additional stabilization of K15A-TTR was observed

Other lines, results leading:

- equivalents non-covalently bound to K15A-TTR homotetramer (K15A-TTR [1]): 1.4 eq.
- reaction with K15A-TTR (K15A-TTR [2]): no reaction could be detected
SMILES: Cc1cc(/C=C/c2cccc(C(=O)Oc3ccc(F)cc3)c2)cc(C)c1O [Compound 4]

- reaction with K15A-TTR (K15A-TTR [2]): more non-chemoselective conjugation
SMILES: Cc1cc(/C=C/c2ccc(C(=O)Oc3ccccc3[N+](=O)[O-])cc2)cc(C)c1O [Compound 6]

- % Modification of TTR subunits in Human Blood Plasma [3]: 48% (±1.3%)
- conjugation half-life (t50) with WT-TTR (recombinant WT-TTR): 5 to 15 min
SMILES: Cc1cc(/C=C/c2cccc(C(=O)Sc3ccccc3)c2)cc(C)c1O [Compound 2]

- % Modification of TTR subunits in Human Blood Plasma [3]: 49% (±0.7%)
- conjugation half-life (t50) with WT-TTR (recombinant WT-TTR): 5 to 15 min
SMILES: Cc1cc(/C=C/c2cccc(C(=O)Oc3ccccc3[N+](=O)[O-])c2)cc(C)c1O [Compound 3]

- conjugation yield with WT-TTR (recombinant WT-TTR; WT-TTR […], compound 7.2 μM, 18 h, 25 °C): lower modification yield
SMILES: Cc1cc(/C=C/c2ccc(C(=O)Oc3ccc(F)cc3)cc2)cc(C)c1O [Compound 7]
